Experimental data published in ChEMBL document CHEMBL1795205, “The new 5- or 6-azapyrimidine and cyanuric acid derivatives of l-ascorbic acid bearing the free C-5 hydroxy or C-4 amino group at the ethylenic spacer: CD-spectral absolute configuration determination and biological activity evaluations” (Eur J Med Chem, 2011).

Tested on: HeLa
Test: Cytostatic activity against human HeLa cells assessed as inhibition of cell proliferation after 72 hrs by MTT assay
Format: functional, cell-based
Conditions: not given
Procedure, shortened: (§1)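 Monolayer cells grown in DMEM with 10% FBS were seeded on day 0 at 3000–6000 cells/well, set by each line's doubling time. Agents were added the next step in five 10-fold dilutions (0.01–100) for 72 h, with DMSO ≤0.1% and a solvent control. MTT absorbance was converted to percentage growth versus untreated wells on the same plate. Where all PGs exceeded 50, the top concentration was reported as ">". ANOVA/Tukey, p<0.05.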

| IC50 [µM] | SMILES |
| --- | --- |
| > 100 | Nc1ncn(C/C=C2\OC(=O)C(O)=C2OCc2ccccc2)c(=O)n1 |

Tested on: MIA PaCa-2
Test: Cytostatic activity against human MIAPaCa2 cells assessed as inhibition of cell proliferation after 72 hrs by MTT assay
Format: functional, cell-based
Conditions: MIA PaCa-2, 72 h
Procedure, shortened: as §1

| IC50 [µM] | SMILES |
| --- | --- |
| > 100 | Nc1ncn(C/C=C2\OC(=O)C(O)=C2OCc2ccccc2)c(=O)n1 |

Tested on: HepG2
Test: Cytostatic activity against human HepG2 cells assessed as inhibition of cell proliferation after 72 hrs by MTT assay
Format: functional, cell-based
Conditions: HepG2, 72 h
Procedure, shortened: as §1

| IC50 [µM] | SMILES |
| --- | --- |
| > 100 | Nc1ncn(C/C=C2\OC(=O)C(O)=C2OCc2ccccc2)c(=O)n1 |

Tested on: WI-38
Test: Cytotoxicity against human WI38 cells assessed as inhibition of cell proliferation after 72 hrs by MTT assay
Format: cell-based
Conditions: WI-38, 72 h
Procedure, shortened: as §1

| SMILES | IC50 [µM] |
| --- | --- |
| Nc1ncn(C/C=C2\OC(=O)C(O)=C2OCc2ccccc2)c(=O)n1 | > 100 |

Tested on: SW-620
Test: Cytostatic activity against human SW620 cells assessed as inhibition of cell proliferation after 72 hrs by MTT assay
Format: functional, cell-based
Conditions: SW-620, 72 h
Procedure, shortened: as §1

| IC50 [µM] | SMILES |
| --- | --- |
| > 100 | Nc1ncn(C/C=C2\OC(=O)C(O)=C2OCc2ccccc2)c(=O)n1 |

Tested on: MCF7
Test: Cytostatic activity against human MCF7 cells assessed as inhibition of cell proliferation after 72 hrs by MTT assay
Format: functional, cell-based
Conditions: MCF7, 72 h
Procedure, shortened: as §1

| IC50 [µM] | SMILES |
| --- | --- |
| > 100 | Nc1ncn(C/C=C2\OC(=O)C(O)=C2OCc2ccccc2)c(=O)n1 |
